# STAT3 act – STAT3 signaling activation. AID 871. activation (% of control), % at 5.6 µM. actives 0.91% (n = 190,000). U3A cells, IL-6 STAT3-luciferase reporter, luminescence; 100% = signal with IL-6 EC80 alone;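 active means activation above the screen-wide mean of compound activation plus 3 SD, cut at about 130% in these data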;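 further: 0% = background luminescence of wells with medium and substrate only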
#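 Detection: reporter luminescence signal / Assay system: STAT1-lacking human U3A cells, STAT3 luciferase reporter / Incubation: compound pre-incubation 1 h before IL-6, then 6 h stimulation at 37 °C / Control set: IL-6-only high control / Read-out: % activation relative to IL-6 control / Probe or stimulus: Interleukin-6, 33 ng/mL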
# STAT3 inh-1 – STAT3 signaling inhibition; U3A cells, IL-6 STAT3-luciferase reporter, luminescence; host cell line lacks STAT1; inhibition, % at 5.5 µM; actives 0.89% (n = 190,000);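 active means inhibition above the mean inhibition across all screened compounds plus 3 SD, cut at about 44% in these data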;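 further: 0% = DMSO only wells and 100% = 100 µM nifuroxazide control wells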
# C8 TRAIL sens – sensitizes caspase-8 expressing cells to TRAIL | NB7+C8 cells + TRAIL, ATPlite viability luminescence | inhibition (viability loss, TRAIL sensitization), % at 10 µM | actives 1% (n = 360,000);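 active means compounds causing at least 50% loss of cell viability in the single-dose screen, relative to plate controls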
# PPC-1+TRAIL kill – kills PPC-1 cancer cells in the presence of TRAIL; PPC-1 cells + TRAIL, ATPLite viability luminescence; cell killing (% activity), % at 4 µM or 5 µM; actives 0.41% (n = 220,000); AID 1443;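 active means cell killing above 50% in the first pass at 4 µM, then a duplicate retest at 5 µM averaging 50% or more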;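 further: plate controls were cells with TRAIL plus DMSO for no effect and medium-only wells lacking cells for full effect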
# STAT1 inh – inhibitors of IFN-gamma induced STAT1 signaling; AID 920; inhibition, % at 5.5 µM; actives 0.35% (n = 200,000); NIH 3T3 STAT1-luciferase reporter, luminescence;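 active means inhibition above a set limit, the mean inhibition across all tested compounds plus 3 SD, cut at about 34% in these data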;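 further: 0% = IFN-gamma with DMSO and 100% = IFN-gamma with 300 µM nifuroxazide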
# STAT3 inh-2 – confirmation of STAT3 signaling inhibitors. shares compounds with STAT3 inh-1. U3A cells, IL-6 STAT3 luciferase reporter, luminescence; cell line lacks STAT1. inhibition, % at 5.7 µM. actives 45% (n = 1,200);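 active means inhibition above the hit cutoff computed for the primary STAT3 screen, cut at about 44% in these data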;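 further: 0% = IL-6 plus DMSO and 100% = IL-6 plus nifuroxazide control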
# NFkB inh STAT3ct – inhibits NF-kappaB, counter-screen to STAT3 inhibitors | actives 36% (n = 1,200) | shares compounds with STAT3 inh-1 | HEK293T NF-kB luciferase reporter, TNF-alpha induced | AID 1308 | inhibition, % at 5.7 µM;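 active means inhibition above the mean of solvent-only control wells plus 3 SD, cutoff set per campaign, cut at about 13% in these data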;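 further: 0% = TNF-alpha with DMSO and 100% = TNF-alpha with MG high control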
# STAT1 inh 2 – counter-screen for STAT3 inhibitors: STAT1 inhibition | shares compounds with STAT3 inh-1 | NIH 3T3 STAT1-luciferase reporter, IFN-gamma induced, luminescence | inhibition, % at 5.7 µM | actives 27% (n = 1,200);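 active means inhibition above the mean plus 3 SD of solvent-only control wells, limit set per screening run, cut at about 16% in these data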;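 further: 0% = DMSO with IFN-gamma and 100% = nifuroxazide control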
# * marks the source's active call; other numbers are inactive results; · = no result shown. A selection: hits, their analogues and other compounds. The true share with any hit is near 1.8%.
SMILES,STAT3 act,STAT3 inh-1,C8 TRAIL sens,PPC-1+TRAIL kill,STAT1 inh,STAT3 inh-2,NFkB inh STAT3ct,STAT1 inh 2
COc1cc(/C=N/NC(=O)c2ccc3c(c2)OCCO3)cc(Br)c1O,·,·,33.5,·,·,·,·,·
O=C(O)c1ccccc1Nc1ccccc1,·,·,7.0,·,·,·,·,·
COc1ccc([C@H]2CC(=O)C=C(C#CC(C)(C)C)C2)cc1,·,·,-9.6,·,·,·,·,·
COc1ccc(NC(=O)CSc2ncccc2C(=O)OC(C)C)cc1OC,61.1,50.6*,8.0,2.5,16.8,37.3,7.6,17.0*
Cc1cccc(C)c1-n1c(C)cc(/C=N\Nc2ccc([N+](=O)[O-])cn2)c1C,90.0,17.1,7.5,22.7,1.9,·,·,·
CCCc1ccc(OCc2ccc(C(=O)N3CCCC3)o2)cc1,·,·,-0.5,·,·,·,·,·
C/C(=N/NC(=O)c1ccccn1)c1ccco1,65.5,43.6*,54.2*,32.8,-8.8,11.0,-15.6,-42.9
CCOC(=O)N1CCN(C(=O)c2ccc3c(=O)n(-c4ccc(OC)cc4)c(=S)[nH]c3c2)CC1,98.9,7.7,4.5,-36.7,9.8,·,·,·
Cc1cc(Cl)c(S(=O)(=O)N2CCN(c3ccc(F)cc3)CC2)cc1OCC(N)=O,64.5,45.0*,0.4,10.4,4.2,33.5,5.8,1.2
CC(=O)c1ccc(N=Nc2ccc(N(C)C)cc2)cc1,56.2,52.5*,78.3*,45.1,-19.3,47.4*,22.4*,-68.7
CC1=NC(=O)C(N=Nc2ccccc2C)N1c1ccccc1 (stereo not given),105.6,-3.5,·,·,-6.4,·,·,·
CCC(=O)N1CCc2cc(S(=O)(=O)Nc3ccc4c(c3)OCCO4)ccc21,63.8,46.6*,30.4,18.0,21.0,34.7,-2.1,12.4
COC(=O)N/N=C/c1c[nH]c2ccccc12,132.4,-35.0,-3.0,8.5,-6.2,·,·,·
N#Cc1ccccc1COc1ccc(/C=C/C(=O)O)cc1,63.6,47.5*,14.5,20.8,17.6,37.0,16.0*,11.0
COC(=O)c1ccc(-n2c(C)cc(C(=O)CCl)c2C)cc1,97.5,4.6,-16.6,5.5,15.0,·,·,·
c1ccc(C2=NNC(=NC3CC3)SC2)cc1,41.8,74.3*,17.3,32.7,26.9,37.7,11.9,-16.9
CC(C)(C)OC(=O)Nc1ccccc1-n1nnnc1C(C(=O)c1ccccc1)N1CCN(c2ccccn2)CC1 (stereo not given),·,·,-16.1,·,·,·,·,·
O=c1[nH]c(Nc2nc3ccccc3o2)nc2c1CCCC2,47.0,69.4*,54.8*,48.7,11.4,29.1,-1.7,-13.0
Cc1cc(C(=O)CSc2nc3ccccc3[nH]2)c(C)n1CC1CCCO1 (stereo not given),23.3,97.0*,76.3*,7.1,29.4,62.9*,22.3*,-57.2
Cc1cc(C)n(-c2nc3ccccc3c(=O)n2OCC(=O)OCc2ccccc2)n1,98.7,10.3,3.7,-0.8,-4.9,·,·,·
Cc1cccc(OCC(=O)Nc2ccc(N3CCN(C(=O)c4ccco4)CC3)cc2)c1,61.7,53.9*,18.9,19.2,11.4,48.8*,12.8,16.7*
Cn1c(=O)c(C(=O)c2ccccc2)nc2ccccc21,111.5,-7.4,-7.3,-7.9,-3.1,·,·,·
COc1ccc(/C=C/c2cc(-c3ccc(C)cc3)o[n+]2C)cc1,67.8,44.3*,74.0*,42.0,24.1,20.2,12.5,19.9*
CC(=O)c1ccc(N=Nc2ccc(C)cc2)cc1,33.5,81.8*,46.6,44.3,30.8,44.4*,-10.1,-96.1
COc1ccc2sc3ccccc3c(=O)c2c1,100.6,4.1,2.5,8.5,-35.3,·,·,·
SMILES,STAT3 act,STAT3 inh-1,C8 TRAIL sens,PPC-1+TRAIL kill,STAT1 inh,STAT3 inh-2,NFkB inh STAT3ct,STAT1 inh 2
Cn1c(N/N=C/c2cc3ccccc3nc2Cl)nc2ccccc21,56.0,53.2*,87.7*,2.3,-1.5,28.3,24.6*,10.1
Cc1cc(C(=O)CSc2nnc(-c3cccc(F)c3)n2N)c(C)n1Cc1ccc2c(c1)OCO2,64.8,47.0*,19.3,29.1,13.6,39.4,12.7,10.0
Fc1ccccc1/C=C/c1ccc2ccccc2n1,40.3,72.5*,77.0*,39.1,5.0,35.8,30.5*,-14.6
O=C(/C=C/[C@H]1O[C@@H](n2cnc3c(NC(=O)c4ccccc4)ncnc32)[C@H](O)[C@@H]1O)NCC(c1ccccc1)c1ccccc1,·,·,-0.4,·,·,·,·,·
C[C@]12c3[nH]c4ccc(Cl)cc4c3CCN1C(=O)[C@@H](CC(=O)NCCC1=CCCCC1)C[C@@H]2C(=O)N1CCCCC1,·,·,5.1,·,·,·,·,·
CC1CCN(S(=O)(=O)c2ccc3c(c2)oc(=O)n3CC(=O)NCc2ccc3c(c2)OCO3)CC1,68.3,43.5*,3.2,-11.7,12.2,37.7,10.2,16.7*
CC(C)c1cc(NC(=O)CCl)on1,57.2,53.1*,-5.9,21.0,-3.8,20.6,0.7,9.5
CC(C)(C)NC(=O)C1CC(=O)N(CCc2ccc(F)cc2)C1 (stereo not given),·,·,-2.3,·,·,·,·,·
COc1ccc(-n2ncc3c(NC(C)C)ncnc32)cc1,54.6,55.7*,41.6,46.9,-55.7,13.6,-39.0,-145.5
O=c1c2ccccc2nc2c3ccccc3cnn12,87.0,19.4,-1.4,5.5,-36.8,·,·,·
CCC(=O)N1CCCc2cc(S(=O)(=O)N3CCN(c4ccccc4F)CC3)ccc21,61.9,52.6*,83.2*,8.4,21.5,35.6,11.0,12.5
O=C(C1CC1)N1CCC(c2nc(-c3ccc(S(=O)(=O)NCC4CCCO4)cc3)no2)CC1 (stereo not given),57.9,50.6*,7.1,14.7,22.9,55.5*,14.6*,14.8
Cc1ccc(S(=O)(=O)NNc2c3ccccc3nc3ccc(Cl)cc23)cc1,·,·,5.3,·,·,·,·,·
Nc1ccccc1-c1nc2ccccc2s1,132.3,-34.7,-23.7,-9.6,-47.4,·,·,·
CC(=O)Oc1ccc(Cl)cc1/C=C/c1ccc2ccccc2n1,124.0,-20.6,17.1,9.3,5.3,·,·,·
CC(=O)Nc1ccc(CNc2nc(NC(C)C)nc3cc(-c4ccccc4)sc23)cc1,·,·,31.1,·,·,·,·,·
COc1ccc(C2C(C(=O)N3CC(C)CC(C)C3)c3ccccc3C(=O)N2C)cc1 (stereo not given),93.6,11.9,27.9,-0.2,-5.8,·,·,·
O=C(NC(=S)Nc1ccc(N2CCCCC2)c(Cl)c1)c1ccc2c(c1)OCCO2,51.6,64.2*,13.8,11.5,4.3,66.0*,21.5*,4.5
O=C(Nc1ccccn1)C1COc2ccccc2O1 (stereo not given),102.8,-2.0,2.4,21.7,-0.5,·,·,·
COc1ccc(N=C/C=C2\C=C(c3ccccc3)OC(C)(C)O2)cc1,63.1,48.3*,-11.6,2.8,15.7,8.0,5.0,6.5

# Screening results: PubChem, several laboratories
